According to BindingDB's records for doi:10.1021/acs.jmedchem.8b01327 (2019):
pKi: −log10 of the molar value.

Biological target: Mu-type opioid receptor (Rattus norvegicus, UniProt P33535)
Assay: Displacement of [3H]DAMGO from mu opioid receptor in rat brain membranes incubated for 45 mins by liquid scintillation counting method
Method in brief: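 Rat brain membranes (cerebella removed; 0.3–0.5 mg protein) in 50 mM Tris-HCl, pH 7.4, were incubated 45 min at 35 °C with 1 nM [3H]DAMGO (MOR) or 0.5 nM [3H][Ile5,6]deltorphin II (DOR) plus varied test concentrations. Nonspecific binding was set with 10 μM naloxone. Samples were GF/C filtered, washed and scintillation counted. Ki was obtained by Cheng–Prusoff; duplicates, 3–4 experiments.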

Chain of Mu-type opioid receptor (P33535 whole entry): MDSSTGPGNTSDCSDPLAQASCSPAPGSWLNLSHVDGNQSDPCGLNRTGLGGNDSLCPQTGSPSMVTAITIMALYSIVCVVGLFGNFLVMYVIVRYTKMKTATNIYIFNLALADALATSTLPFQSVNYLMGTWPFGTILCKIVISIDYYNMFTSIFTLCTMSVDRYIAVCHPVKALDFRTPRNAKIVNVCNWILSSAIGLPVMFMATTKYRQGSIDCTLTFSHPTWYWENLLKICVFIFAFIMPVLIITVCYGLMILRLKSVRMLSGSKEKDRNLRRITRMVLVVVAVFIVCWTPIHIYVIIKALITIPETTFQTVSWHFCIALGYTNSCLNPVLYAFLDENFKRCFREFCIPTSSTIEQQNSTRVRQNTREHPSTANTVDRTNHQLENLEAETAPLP

Compound: CO[C@@]12CC[C@@H](N[C@@H](CC(N)=O)C(=O)O)[C@@H]3Oc4c(O)ccc5c4[C@@]31CCN(C)[C@@H]2C5
- pKi: 8.89
